Data reported in ChEMBL document CHEMBL5058577, “EUbOPEN Chemogenomics Library 2 (Multiplex)” (2022).

Tested on: U2OS
Test: Multiplex assay against U2OS
Format: toxicity, cell-based
Settings: human
Method in brief: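 At seeding, live cells were stained with Hoechst33342, BioTracker Green Microtubule Cytoskeleton Dye, MitoTracker Red and Annexin V Alexa Fluor 680. After compound addition they were imaged on a CQ1 microscope at 37°C and 5% CO2, and CellPathfinder machine-learning gating sorted them into Hoechst high-intensity objects or normal cells, with normal cells further split into healthy, pyknosed or fragmented nuclei and pyknosed cells into mitotic or apoptotic. Tubulin, mitochondrial-mass and membrane-permeability phenotypes are given as per cents of cells with healthy nuclei.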

[1] = 12 h, 1 µM, compound concentration 1 uM, replicate 1
[2] = 12 h, 1 µM, compound concentration 1 uM, replicate 2
[3] = 12 h, 10 µM, compound concentration 10 uM, replicate 1
[4] = 12 h, 10 µM, compound concentration 10 uM, replicate 2
[5] = 24 h, 1 µM, compound concentration 1 uM, replicate 1
[6] = 24 h, 1 µM, compound concentration 1 uM, replicate 2
[7] = 24 h, 10 µM, compound concentration 10 uM, replicate 1
[8] = 24 h, 10 µM, compound concentration 10 uM, replicate 2
[9] = 48 h, 1 µM, compound concentration 1 uM, replicate 1
[10] = 48 h, 1 µM, compound concentration 1 uM, replicate 2
[11] = 48 h, 10 µM, compound concentration 10 uM, replicate 1
[12] = 48 h, 10 µM, compound concentration 10 uM, replicate 2

O=C(O)CCC/C=C\CC1C(O)CC(O)C1/C=C/C(O)COc1cccc(Cl)c1 (centres undefined) [CLOPROSTENOL]
Population Apoptotic (%) [1]: 77% | Population Fragmented Nuclei (%) [1]: 30% | Population Healthy Nuclei (%) [1]: 60% | Population Hoechst High Intensity Objects (%) [1]: 3% | Population Membrane Permeable-Phenotype (%) [1]: 2% | Population Mitochondria Different-Phenotype (%) [1]: 0% | Population Mitotic Cells (%) [1]: 22% | Population Normal (%) [1]: 96% | Population Pyknosed Nuclei (%) [1]: 9% | Population Tubulin-Different-Phenotype (%) [1]: 1% | Total Cell Count [1]: 201 | Population Apoptotic (%) [2]: 75% | Population Fragmented Nuclei (%) [2]: 11% | Population Healthy Nuclei (%) [2]: 82% | Population Hoechst High Intensity Objects (%) [2]: 0% | Population Membrane Permeable-Phenotype (%) [2]: 6% | Population Mitochondria Different-Phenotype (%) [2]: 3% | Population Mitotic Cells (%) [2]: 25% | Population Normal (%) [2]: 100% | Population Pyknosed Nuclei (%) [2]: 6% | Population Tubulin-Different-Phenotype (%) [2]: 2% | Total Cell Count [2]: 129 | Population Apoptotic (%) [3]: 92% | Population Fragmented Nuclei (%) [3]: 28% | Population Healthy Nuclei (%) [3]: 60% | Population Hoechst High Intensity Objects (%) [3]: 2% | Population Membrane Permeable-Phenotype (%) [3]: 8% | Population Mitochondria Different-Phenotype (%) [3]: 1% | Population Mitotic Cells (%) [3]: 7% | Population Normal (%) [3]: 97% | Population Pyknosed Nuclei (%) [3]: 10% | Population Tubulin-Different-Phenotype (%) [3]: 3% | Total Cell Count [3]: 272 | Population Apoptotic (%) [4]: 45% | Population Fragmented Nuclei (%) [4]: 9% | Population Healthy Nuclei (%) [4]: 81% | Population Hoechst High Intensity Objects (%) [4]: 0% | Population Membrane Permeable-Phenotype (%) [4]: 9% | Population Mitochondria Different-Phenotype (%) [4]: 6% | Population Mitotic Cells (%) [4]: 54% | Population Normal (%) [4]: 100% | Population Pyknosed Nuclei (%) [4]: 8% | Total Cell Count [4]: 131 | Population Apoptotic (%) [5]: 81% | Population Fragmented Nuclei (%) [5]: 24% | Population Healthy Nuclei (%) [5]: 63% | Population Hoechst High Intensity Objects (%) [5]: 1% | Population Membrane Permeable-Phenotype (%) [5]: 4% | Population Mitochondria Different-Phenotype (%) [5]: 2% | Population Mitotic Cells (%) [5]: 18% | Population Normal (%) [5]: 98% | Population Pyknosed Nuclei (%) [5]: 11% | Population Tubulin-Different-Phenotype (%) [5]: 2% | Total Cell Count [5]: 237 | Population Apoptotic (%) [6]: 75% | Population Fragmented Nuclei (%) [6]: 15% | Population Healthy Nuclei (%) [6]: 77% | Population Hoechst High Intensity Objects (%) [6]: 0% | Population Membrane Permeable-Phenotype (%) [6]: 6% | Population Mitotic Cells (%) [6]: 25% | Population Normal (%) [6]: 100% | Population Pyknosed Nuclei (%) [6]: 7% | Population Tubulin-Different-Phenotype (%) [6]: 4% | Total Cell Count [6]: 157 | Population Apoptotic (%) [7]: 90% | Population Fragmented Nuclei (%) [7]: 23% | Population Healthy Nuclei (%) [7]: 66% | Population Hoechst High Intensity Objects (%) [7]: 2% | Population Membrane Permeable-Phenotype (%) [7]: 7% | Population Mitochondria Different-Phenotype (%) [7]: 2% | Population Mitotic Cells (%) [7]: 10% | Population Normal (%) [7]: 97% | Population Pyknosed Nuclei (%) [7]: 10% | Population Tubulin-Different-Phenotype (%) [7]: 3% | Total Cell Count [7]: 306 | Population Apoptotic (%) [8]: 70% | Population Fragmented Nuclei (%) [8]: 11% | Population Healthy Nuclei (%) [8]: 82% | Population Hoechst High Intensity Objects (%) [8]: 0% | Population Membrane Permeable-Phenotype (%) [8]: 11% | Population Mitochondria Different-Phenotype (%) [8]: 4% | Population Mitotic Cells (%) [8]: 30% | Population Normal (%) [8]: 100% | Population Pyknosed Nuclei (%) [8]: 5% | Population Tubulin-Different-Phenotype (%) [8]: 4% | Total Cell Count [8]: 177 | Population Apoptotic (%) [9]: 89% | Population Fragmented Nuclei (%) [9]: 20% | Population Healthy Nuclei (%) [9]: 70% | Population Hoechst High Intensity Objects (%) [9]: 1% | Population Membrane Permeable-Phenotype (%) [9]: 2% | Population Mitochondria Different-Phenotype (%) [9]: 1% | Population Mitotic Cells (%) [9]: 10% | Population Normal (%) [9]: 98% | Population Pyknosed Nuclei (%) [9]: 8% | Population Tubulin-Different-Phenotype (%) [9]: 0% | Total Cell Count [9]: 344 | Population Apoptotic (%) [10]: 81% | Population Fragmented Nuclei (%) [10]: 11% | Population Healthy Nuclei (%) [10]: 81% | Population Hoechst High Intensity Objects (%) [10]: 0% | Population Membrane Permeable-Phenotype (%) [10]: 6% | Population Mitochondria Different-Phenotype (%) [10]: 3% | Population Mitotic Cells (%) [10]: 18% | Population Normal (%) [10]: 99% | Population Pyknosed Nuclei (%) [10]: 7% | Population Tubulin-Different-Phenotype (%) [10]: 2% | Total Cell Count [10]: 229 | Population Apoptotic (%) [11]: 91% | Population Fragmented Nuclei (%) [11]: 18% | Population Healthy Nuclei (%) [11]: 67% | Population Hoechst High Intensity Objects (%) [11]: 3% | Population Membrane Permeable-Phenotype (%) [11]: 6% | Population Mitochondria Different-Phenotype (%) [11]: 1% | Population Mitotic Cells (%) [11]: 8% | Population Normal (%) [11]: 96% | Population Pyknosed Nuclei (%) [11]: 14% | Population Tubulin-Different-Phenotype (%) [11]: 4% | Total Cell Count [11]: 396 | Population Apoptotic (%) [12]: 84% | Population Fragmented Nuclei (%) [12]: 12% | Population Healthy Nuclei (%) [12]: 82% | Population Hoechst High Intensity Objects (%) [12]: 2% | Population Membrane Permeable-Phenotype (%) [12]: 10% | Population Mitochondria Different-Phenotype (%) [12]: 2% | Population Mitotic Cells (%) [12]: 15% | Population Normal (%) [12]: 97% | Population Pyknosed Nuclei (%) [12]: 5% | Total Cell Count [12]: 246
